Data on 14 molecules can be found in PubChem BioAssay.

The source made the active and inactive calls.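 The calls were made as follows, unless noted: active = NADPH fluorescence slope more negative than the mean of all samples by about 3 SD, 99.7% confidence; inactive = the rest.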

The nature of test [1]: inhibitors of TNFa-induced NFkB p65 translocation, primary screen, imaging, HUVEC, MLSMR starter and 10KST1 sets (AID 438;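 active = inhibition above 20% together with a positive visual image hit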;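 also: compound added about 3h40 before a 20 min TNFalpha stimulation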;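 as to inhibition: signal is the nuclear over cytoplasmic p65 intensity ratio per well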). The note with it: HUVEC TNFa-induced p65 nuclear translocation; cell count: measured here: nuclei count (cytotoxicity indicator), at 2.08 µM; inhibition: at 2 µM, stronger effect = higher value, 0% TNFa-plus-vehicle, 100% no-TNFa wells.
Test [2] can be described thus: endothelial E-selectin expression blockers – imaging, HUVEC, immunofluorescence, MLSMR starter and 10KST1 sets, primary screen (AID 487;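 active = visually confirmed hit in the image check and inhibition above 20%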;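 as to inhibition: signal is fraction of cell area covered by stained E-selectin grains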;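 as to nuclei count: 100% = median nuclei count of all wells on the same plate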). The note with it: HUVEC TNFalpha-induced E-selectin immunofluorescence imaging, at 2 µM; inhibition: stronger effect = higher value; nuclei count: measured here: cell number, toxicity.
Test [3] can be described thus: Primary imaging screen for DUSP6 inhibitors that restore phospho-Erk in transfected HeLa cells, chemical complementation (AID 609;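 active = compounds giving at least 50% inhibition in the cell-based MKP-3 phosphatase rescue imaging test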;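 as to inhibition: phospho-Erk level distribution per well compared with pooled transfected vehicle control wells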). The note with it: HeLa MKP-3 transfected, phospho-Erk imaging KS statistic, at 10 µM, cells stimulated with TPA for 15 min.
Test [4] addresses Dual specificity protein phosphatase 6 (Homo sapiens) (UniProt Q16828). The description is as above. The note with it: HeLa MKP-3 transfected, phospho-Erk imaging KS statistic; at 10 µM; stronger effect = higher value; cells stimulated with TPA for 15 min.
Test [5] deals with Voltage-gated potassium channel subunit beta-2 (Rattus norvegicus) (UniProt P62483). Put plainly: inhibitors of rat Kvbeta2 reductase activity – biochemical, NADPH fluorescence, primary screen (AID 622;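 active = fluorescence slope higher than the sample average by over 3 SD, cut at about -0.22 in these data, passing the limit was not always enough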;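 also: slope of raw intensity against log time taken from 70 to 1610 s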). The settings on record: recombinant KvBeta, 4-cyanobenzaldehyde reduction, at 10 µM, stronger effect = higher value.
Voltage-gated potassium channel subunit beta-2 (Rattus norvegicus), sequence (P62483 whole entry, looked up): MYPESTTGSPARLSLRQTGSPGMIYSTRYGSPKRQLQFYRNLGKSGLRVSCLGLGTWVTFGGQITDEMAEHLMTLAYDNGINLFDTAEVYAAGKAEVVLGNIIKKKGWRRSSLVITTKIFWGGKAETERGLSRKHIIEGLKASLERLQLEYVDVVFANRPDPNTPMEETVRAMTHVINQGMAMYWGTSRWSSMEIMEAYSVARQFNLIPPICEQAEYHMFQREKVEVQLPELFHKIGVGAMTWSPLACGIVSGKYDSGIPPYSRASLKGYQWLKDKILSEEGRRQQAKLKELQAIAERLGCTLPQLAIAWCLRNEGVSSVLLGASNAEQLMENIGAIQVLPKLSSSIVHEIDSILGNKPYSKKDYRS
Test [6] shares this target. Put plainly: enhancers of rat Kvbeta2 NADPH turnover – biochemical, NADPH fluorescence, primary screen (AID 623).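 Also: fluorescence intensity change per second fitted from 20 to 320 s.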 The note with it: Recombinant KvBeta, NADPH fluorescence decrease slope, 10 min; at 10 µM; stronger effect = lower value.
Test [7] addresses Muscarinic acetylcholine receptor M4 (Homo sapiens) (UniProt P08173). In words: M4-linked GIRK flux change, two-sided – cell-based, HEK293 M4/GIRK, thallium flux, BTC-AM, M4 allosteric agonist project, primary screen (AID 625;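 active = fluorescence slope after compound addition differing from the mean of all tested samples at 99.7% confidence, mostly higher but some lower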;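 also: thallium influx through GIRK channels coupled to M4 in HEK293 cells with BTC-AM dye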). The settings on record: at 10 µM, actives lie on both sides. The gist of the method:
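Assay system: HEK293 cells with M4 receptor and GIRK channels / Controls: carbachol and DMSO controls / Schedule: 1 h dye loading, 2 min kinetic read / Technique: kinetic fluorescence with BTC-AM dye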

Test [8] in a line: inhibitors of larval lipid processing in zebrafish, primary screen, whole organism, PED6 fluorescence, gall bladder and intestine (AID 686;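 active = a full or partial loss of lipid-probe fluorescence in the fish gall bladder, intestine or both, judged by eye; inactive = no fluorescence loss, or compound toxic to the fish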;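 also: signal comes from phospholipase A2 cleavage of quenched PED6 carried via bile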). The note with it: Zebrafish larvae PED6 lipid processing, fluorescence scoring; screened at 20 µM (by protocol). A digest of the protocol: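 Doses: 20 µM single dose. Test system: live zebrafish larvae aged 5-7 days, whole organism. Quantity: five larvae per well. Measured by: By-eye fluorescence microscopy. Reagent: ingested quenched lipid PED6 at 100 nM. Read-out: visual per-well fluorescence inhibition score. Times: overnight exposure of larvae to compound plus PED6.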

The nature of test [9]: loss of swimming-algae plug formation – whole organism, Chlamydomonas reinhardtii, WT vs cilia-less mutant, absorbance, 96-well, primary screen (AID 463189;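 active = inhibition at or above 50% relative to wild type and mutant plate controls; inactive = inhibition below 50%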;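 also: 0% = wild type cc124 cells in DMSO and 100% = ciliumless bld1 mutant cells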). The note with it: Chlamydomonas reinhardtii gravitaxis, OD600 absorbance, 2 days; at 10 µM; stronger effect = higher value.
Setting [10] is: measured here: cell density z-score.
[11] abbreviates: measured here: nuclear c-Myc green intensity z-score.
[12] abbreviates: measured here: nuclear pErk red intensity z-score, stronger effect = higher value.

Dual specificity protein phosphatase 6 (Homo sapiens), sequence (Q16828 whole entry, looked up): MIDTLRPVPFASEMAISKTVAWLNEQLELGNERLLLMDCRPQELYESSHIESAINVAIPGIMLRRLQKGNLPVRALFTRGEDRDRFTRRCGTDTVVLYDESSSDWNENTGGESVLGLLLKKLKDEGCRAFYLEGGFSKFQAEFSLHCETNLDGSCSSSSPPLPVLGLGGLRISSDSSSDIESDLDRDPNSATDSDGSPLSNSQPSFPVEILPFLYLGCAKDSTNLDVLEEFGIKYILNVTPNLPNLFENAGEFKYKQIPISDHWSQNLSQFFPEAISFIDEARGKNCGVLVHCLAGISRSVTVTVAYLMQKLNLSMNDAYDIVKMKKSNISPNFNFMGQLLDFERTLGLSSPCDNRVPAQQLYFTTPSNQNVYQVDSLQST
Muscarinic acetylcholine receptor M4 (Homo sapiens), sequence (P08173 whole entry, looked up): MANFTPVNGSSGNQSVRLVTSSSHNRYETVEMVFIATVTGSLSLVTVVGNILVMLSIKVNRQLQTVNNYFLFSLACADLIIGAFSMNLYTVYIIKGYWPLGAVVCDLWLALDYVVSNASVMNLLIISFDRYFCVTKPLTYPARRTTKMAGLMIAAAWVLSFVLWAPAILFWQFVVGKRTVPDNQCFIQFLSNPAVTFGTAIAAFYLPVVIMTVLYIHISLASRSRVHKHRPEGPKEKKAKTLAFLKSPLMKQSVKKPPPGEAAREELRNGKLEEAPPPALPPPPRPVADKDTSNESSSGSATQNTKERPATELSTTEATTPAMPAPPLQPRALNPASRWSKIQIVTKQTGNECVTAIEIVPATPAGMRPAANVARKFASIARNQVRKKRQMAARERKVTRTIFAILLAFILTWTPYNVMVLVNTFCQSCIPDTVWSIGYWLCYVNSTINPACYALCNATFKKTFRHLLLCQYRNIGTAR

On to `COC(=O)c1[nH]c2ccc(Cl)cc2c1NC(=O)C1CC1`, for which, in test [1], the cell count worked out at 489. Besides, the inhibition in [1] is -0.3% (inactive); in test [2], -43.6% (inactive); in test [4], -4.59% (inactive); in test [9], -10.7% (inactive). In test [2], this molecule gave a nuclei count of 120%. For the same molecule, the z-score in test [3] (setting [10]) is -0.422; in test [3] (setting [11]), -0.0225; in [3] (setting [12]), -0.572. Moreover, the figures for the fluorescence slope in [5] and in test [7] were -0.451 (inactive) and 0.00568 (inactive), respectively. In addition, in test [6], the NADPH fluorescence slope was -5.4e-05 (inactive). Besides, in test [8], the molecule was classed as inactive.
With `CCCc1cc(NCCCCO)n2c(nc3ccccc32)c1C#N`, in test [1], the cell count is 484. Moreover, the inhibition in [1] was -2.4% (inactive); in test [2], -67.8% (inactive); in [4] it was 21.8% (inactive); in test [9], 26.9% (inactive). This molecule came in with a nuclei count in test [2] of 112%. In addition, the z-score in test [3] (setting [10]) was -0.769; in test [3] (setting [11]), -0.182; in test [3] (setting [12]) it was 0.272. Also, the fluorescence slope in test [5] was -0.238 (inactive); in test [7] it was 0.00464 (inactive). Moreover, the NADPH fluorescence slope in test [6] was -2.1e-05 (inactive). For the same molecule, the molecule was called inactive in test [8].
Regarding `CCc1nc2n[nH]c(N)c2c2c1CSC(C)(C)C2`, the cell count in test [1] came out at 644. Besides, the inhibition in [1] is -0.8% (inactive); in test [2] it was -44.1% (inactive); in [4], -15% (inactive); in [9] it was 12.1% (inactive). In test [2], this molecule registered a nuclei count of 168%. For the same molecule, the z-score is -1.43 in [3] (setting [10]), 0.647 in test [3] (setting [11]) and 2.27 in test [3] (setting [12]). In addition, the figures for the fluorescence slope in test [5] and in test [7] were -0.458 (inactive) and 0.00446 (inactive), respectively. Besides, in test [6], the NADPH fluorescence slope was -5.1e-05 (inactive). Further, the molecule was called inactive in [8].
Consider `Cn1c(OCc2cccnc2)nc2c1c(=O)n(Cc1ccc(Br)cc1)c(=O)n2C`, for which the cell count in test [1] was 723. The inhibition was -15.3% (inactive) in test [1], -75% (inactive) in test [2], -5.95% (inactive) in test [4] and 32.6% (inactive) in test [9]. The same molecule gave a nuclei count in test [2] of 172%. In addition, the z-score in [3] (setting [10]) is -1.07; in [3] (setting [11]), -0.35; in [3] (setting [12]), 0.344. Also, the fluorescence slope in test [5] was -0.475 (inactive); in test [7] it was 0.00549 (inactive). In test [6], the NADPH fluorescence slope was -4e-05 (inactive). Also, the outcome in test [8] was inactive.
Consider `O=C(NCCN1CCCCC1)/C(=N\O)c1ccccc1`, for which the cell count in [1] turned out to be 515. For the same molecule, the inhibition in [1] is -13% (inactive); in test [2], 18.4% (inactive); in [4], 23.8% (inactive); in test [9], 2.85% (inactive). In test [2], the nuclei count was 155%. Further, the values for the z-score in test [3] (setting [10]), in test [3] (setting [11]) and in test [3] (setting [12]) were 1.4, 0.164 and -0.171, respectively. Further, the fluorescence slope was -0.4 (inactive) in [5] and 0.00408 (inactive) in [7]. In addition, the NADPH fluorescence slope in [6] was -3.3e-05 (inactive). The call in test [8] was inactive.
For `Cn1c(Cn2cnc3ccccc32)nc2ccccc21`, in [1], the cell count came out at 543. Besides, the inhibition in [1] is 0.2% (inactive); in test [2], 22% (inactive); in test [4], -3.95% (inactive); in test [9], 23% (inactive). The molecule further gave a nuclei count in test [2] of 78.7%. Moreover, the z-score in [3] (setting [10]) was 1.23; in [3] (setting [11]) it was -0.835; in [3] (setting [12]) it was -0.272. Also, the fluorescence slope is -0.431 (inactive) in test [5] and 0.00479 (inactive) in test [7]. In addition, in [6], the NADPH fluorescence slope is 9.8e-06 (inactive). Also, the outcome in test [8] was inactive.
With `CCOC(=O)CNC(=O)CNC(=O)c1ccc(OC)cc1`, the cell count in test [1] was 394. Also, the inhibition in test [1] is -0.5% (inactive); in [2], 6.4% (inactive); in test [4] it was 17.4% (inactive); in [9], 23.5% (inactive). The molecule further registered a nuclei count in [2] of 82.7%. Besides, the z-score in test [3] (setting [10]) amounted to 0.162; in test [3] (setting [11]) it was 0.31; in [3] (setting [12]), 1.25. Moreover, the fluorescence slope is -0.447 (inactive) in test [5] and 0.0051 (inactive) in test [7]. Besides, the NADPH fluorescence slope in [6] is -5.5e-05 (inactive). The call in test [8] was inactive.
Consider `CC(=O)Oc1ccc2c(C)cc(=O)[nH]c2c1`, for which, in [1], the cell count is 666. Besides, the inhibition in [1] was -2% (inactive); in [2], -13% (inactive); in test [4], 5.95% (inactive); in test [9] it was 22.8% (inactive). The molecule further yielded a nuclei count in test [2] of 99.4%. The z-score is -0.72 in [3] (setting [10]), 0.616 in [3] (setting [11]) and 0.878 in [3] (setting [12]). The values for the fluorescence slope in [5] and in test [7] were -0.502 (inactive) and 0.00681 (inactive), respectively. Moreover, the NADPH fluorescence slope in test [6] was -0.000195 (active). Also, the molecule was called inactive in test [8].
On to `C=CCOc1ccc(/C(O)=C2/C(=O)C(=O)N(CCCN3CCOCC3)C2c2ccccc2)cc1` (configuration not stated), for which, in test [1], the cell count amounted to 400. Further, the inhibition in [1] is -4.5% (inactive); in test [2], -152% (inactive); in [4], 7.73% (inactive); in [9] it was 3.35% (inactive). The molecule also yielded a nuclei count in [2] of 142%. Moreover, the z-score in test [3] (setting [10]) is 0.832; in test [3] (setting [11]), -1.64; in test [3] (setting [12]), 0.377. Also, the results for the fluorescence slope in [5] and in [7] were -0.44 (inactive) and 0.00439 (inactive), respectively. Further, in test [6], the NADPH fluorescence slope is -0.000122 (inactive). Further, the molecule was classed as inactive in test [8].
Turning to `CC(=O)[C@H]1[C@@H]2C(=O)N(c3cccc(Cl)c3)C(=O)[C@@H]2[C@H]2c3ccccc3C=CN21`, in test [1], the cell count was 652. The inhibition in [1] is 0% (inactive); in [2], 5.3% (inactive); in test [4], -2.47% (inactive); in test [9], 18.1% (inactive). The same molecule returned a nuclei count in test [2] of 144%. The z-score was 0.229 in [3] (setting [10]), 0.26 in [3] (setting [11]) and -0.893 in test [3] (setting [12]). Moreover, the values for the fluorescence slope in test [5] and in [7] were -0.495 (inactive) and 0.00696 (inactive), respectively. Besides, in [6], the NADPH fluorescence slope is -3.6e-05 (inactive). Also, the call in test [8] was inactive.
As for `CN1CCN(Cc2c(O)c(Cl)cc3c(-c4ccccc4)cc(=O)oc23)CC1`, the cell count in test [1] was 601. For the same molecule, the inhibition is -8.3% (inactive) in [1], -38.4% (inactive) in test [2], 2.46% (inactive) in [4] and 10.5% (inactive) in [9]. In [2], this molecule had a nuclei count of 108%. Moreover, the z-score in test [3] (setting [10]) was -0.109; in test [3] (setting [11]), -0.251; in [3] (setting [12]), -0.155. For the same molecule, the fluorescence slope in test [5] is -0.232 (inactive); in [7], 0.00592 (inactive). Moreover, the NADPH fluorescence slope in test [6] was -2.2e-05 (inactive). Moreover, the call in test [8] was inactive.
For the molecule `CCOc1ccc(NC(=O)c2nn(C)cc2Br)cc1`, in test [1], the cell count is 647. Further, the inhibition in test [1] is 2.4% (inactive); in [2] it was -41% (inactive); in test [4], -4.27% (inactive); in test [9], 4.55% (inactive). In addition, the nuclei count in test [2] turned out to be 157%. The z-score in test [3] (setting [10]) was 0.327; in test [3] (setting [11]), 0.393; in [3] (setting [12]), -0.814. The fluorescence slope in [5] was -0.489 (inactive); in test [7], 0.00579 (inactive). Moreover, the NADPH fluorescence slope in [6] is -6.1e-05 (inactive). The molecule was called inactive in test [8].
As for `COC(=O)CSc1nc(-c2cccs2)ccc1C#N`, the cell count in test [1] turned out to be 646. Further, the inhibition in test [1] was 1.5% (inactive); in test [2], -18.4% (inactive); in [4], 2.92% (inactive); in test [9], -2.12% (inactive). In addition, the nuclei count in test [2] came to 154%. The z-score in [3] (setting [10]) was 0.598; in test [3] (setting [11]), -1.62; in test [3] (setting [12]), -0.658. Also, the fluorescence slope in test [5] was -0.456 (inactive); in [7] it was 0.00605 (inactive). For the same molecule, the NADPH fluorescence slope in test [6] is -4.2e-05 (inactive). For the same molecule, in test [8], the outcome was inactive.
With `COCc1n[nH]c(=S)n1-c1cccc2ccccc12`, the cell count in [1] came to 533. For the same molecule, the inhibition in [1] was -1.3% (inactive); in test [2], -25.8% (inactive); in test [4], 5.95% (inactive); in test [9] it was 4.29% (inactive). In addition, in test [2], the nuclei count is 173%. In addition, the z-score came to 0.455 in test [3] (setting [10]), 0.388 in [3] (setting [11]) and 0.964 in [3] (setting [12]). The fluorescence slope in test [5] is -0.415 (inactive); in test [7] it was 0.00527 (inactive). Also, in [6], the NADPH fluorescence slope is -4.6e-05 (inactive). The molecule was classed as inactive in test [8].
